This is an account of results in ChEMBL document CHEMBL4257520, “Design, synthesis and bioactivity investigation of tetrandrine derivatives as potential anti-cancer agents” (Medchemcomm, 2018).

SMILES strings stand for the structures. pIC50: −log10 of the molar value. The source made the active and inactive calls. No cut-off for these calls is given here.

One test has as its system HEL. Nature of the test: Antiproliferative activity against HEL cells after 48 hrs by MTT assay. Type of test: functional, cell-based. To be noted: Homo sapiens. The method in brief:
(§1)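 MTT assay on human cancer lines held at 37 °C, 95% humidity, 5% CO2. Cells were exposed to compounds at 20.0–0.5 μM for 48 h, then washed twice with PBS. MTT (5 mg mL–1 in PBS) was added for 4 h at 37 °C, the formazan was dissolved in DMSO, and A490 was read. IC50 comes from replicate wells over three independent experiments.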

Another test deals with K562. Nature of the test: Antiproliferative activity against human K562 cells after 48 hrs by MTT assay. The class given is functional, cell-based. To be noted: K562, 48 h. The method in brief: as §1
In the next test the test system is PC-3. Nature of the test: Antiproliferative activity against human PC3 cells after 48 hrs by MTT assay. Type of test: functional, cell-based. To be noted: PC-3, 48 h. The method, boiled down:
as §1

A short description of test [1]: Antiproliferative activity against human WM9 cells after 48 hrs by MTT assay. The class given is functional, cell-based. To be noted: WM9, 48 h. The method in brief: as §1
Test [2] concerns MDA-MB-231. Briefly: Antiproliferative activity against human MDA-MB-231 cells after 48 hrs by MTT assay. To be noted: MDA-MB-231, 48 h. The class given is functional, cell-based. The method, boiled down:
as §1
(In general: Tetrazolium dyes change colour on reduction, which living cells bring about.)

A further test relates to L02. Nature of the test: Cytotoxicity against human HL7702 cells after 48 hrs by MTT assay. Type of test: cell-based. To be noted: L02, 48 h. The method, boiled down: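 Normal human liver HL7702 cells were assessed by MTT assay, with formazan absorbance as the read-out, to give an IC50 for cytotoxicity.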
Test [3] deals with MDA-MB-231. Nature of the test: Induction of apoptosis in human MDA-MB-231 cells assessed as live cells at 2.5 uM after 24 hrs by Annexin V-FITC/propidium iodide staining based flow cytometry (reference value: 95.7%). Type of test: functional. On the technique in general: In flow cytometry, cells or beads pass a laser one at a time.
In test [4] the test system is MDA-MB-231. Nature of the test: Induction of apoptosis in human MDA-MB-231 cells assessed as early apoptotic cells at 2.5 uM after 24 hrs by Annexin V-FITC/propidium iodide staining based flow cytometry (reference value: 2.1%). Type of test: functional.
Test [5] relates to MDA-MB-231. Briefly: Induction of apoptosis in human MDA-MB-231 cells assessed as late apoptotic cells at 2.5 uM after 24 hrs by Annexin V-FITC/propidium iodide staining based flow cytometry (reference value: 1.9%). The class given is functional.
Test [6] relates to MDA-MB-231. Nature of the test: Induction of apoptosis in human MDA-MB-231 cells assessed as necrotic cells at 2.5 uM after 24 hrs by Annexin V-FITC/propidium iodide staining based flow cytometry (reference value: 0.3%). The class given is functional.
Test [7] deals with MDA-MB-231. Briefly: Induction of apoptosis in human MDA-MB-231 cells assessed as live cells at 1.25 uM after 24 hrs by Annexin V-FITC/propidium iodide staining based flow cytometry (reference value: 95.7%). Type of test: functional.
The subject of test [8] is MDA-MB-231. Nature of the test: Induction of apoptosis in human MDA-MB-231 cells assessed as early apoptotic cells at 1.25 uM after 24 hrs by Annexin V-FITC/propidium iodide staining based flow cytometry (reference value: 2.1%). The class given is functional.
Test [9] relates to MDA-MB-231. Briefly: Induction of apoptosis in human MDA-MB-231 cells assessed as late apoptotic cells at 1.25 uM after 24 hrs by Annexin V-FITC/propidium iodide staining based flow cytometry (reference value: 1.9%). Type of test: functional.
For test [10], the system named is MDA-MB-231. Nature of the test: Induction of apoptosis in human MDA-MB-231 cells assessed as necrotic cells at 1.25 uM after 24 hrs by Annexin V-FITC/propidium iodide staining based flow cytometry (reference value: 0.3%). The class given is functional.
Test [11] deals with MDA-MB-231. Nature of the test: Induction of apoptosis in human MDA-MB-231 cells after 24 hrs by Annexin V-FITC/propidium iodide staining based flow cytometry. Type of test: functional, cell-based.
In test [12] the test system is MDA-MB-231. Nature of the test: Induction of apoptosis in human MDA-MB-231 cells assessed as increase in Bax expression at 2.5 uM after 24 hrs by Western blot analysis. The class given is functional, cell-based. The method in brief: (§2)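 MDA-MB-231 cells were treated at 2.5 μM for 24 h and lysed in RIPA buffer. Protein was resolved on 10% SDS-PAGE, transferred to PVDF, and blocked in 5% BSA for 2 h at RT. Primary antibodies were applied overnight at 4 °C and HRP-conjugated secondary antibodies for 2 h at RT. Bands were detected by ECL, with β-actin as the loading reference.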
For orientation: In western blotting, separated proteins are transferred to a membrane and probed.

The test system of test [13] is MDA-MB-231. Briefly: Induction of apoptosis in human MDA-MB-231 cells assessed as increase in cleaved PARP expression at 2.5 uM after 24 hrs by Western blot analysis. Type of test: functional, cell-based. The method in brief:
as §2

The subject of test [14] is MDA-MB-231. Nature of the test: Induction of apoptosis in human MDA-MB-231 cells assessed as decrease in Bcl-xl expression at 2.5 uM after 24 hrs by Western blot analysis. Type of test: functional, cell-based. The method, boiled down:
as §2

In test [15] the test system is MDA-MB-231. Nature of the test: Induction of apoptosis in human MDA-MB-231 cells assessed as decrease in Bcl2 expression at 2.5 uM after 24 hrs by Western blot analysis. The class given is functional, cell-based. The method, boiled down: as §2

As for `COc1cc(NS(=O)(=O)c2ccc3ccccc3c2)c2cc1Oc1ccc(cc1)C[C@H]1c3cc(c(OC)cc3CCN1C)Oc1c(OC)c(OC)cc3c1[C@H](C2)N(C)CC3`, the negative-log IC50 (pIC50) – broadly, the IC50 on a negative log10 scale, so that one unit is a factor of ten – with HEL is 5.63; in the test with K562, 5.77; with PC-3 it was 5.40; in test [1], 5.32; in the test on MDA-MB-231 [2], 5.93; with L02 it was 4.84. Further, the Activity with MDA-MB-231 [3] was 42.6%; in the test with MDA-MB-231 [4], 28.6%; with MDA-MB-231 [5] it was 27.2%; in the test on MDA-MB-231 [6], 1.5%; with MDA-MB-231 [7], 85.9%; in the test with MDA-MB-231 [8], 3.8%. The Activity with MDA-MB-231 [9] is 9.6%; in the test on MDA-MB-231 [10], 0.7%; with MDA-MB-231 [11] it was “Dose-dependent effect”. The result in the test with MDA-MB-231 [12], in the test with MDA-MB-231 [13], in the test on MDA-MB-231 [14] and with MDA-MB-231 [15] was Active.

On to `COc1cc(NS(=O)(=O)c2c(C)cc(C)cc2C)c2cc1Oc1ccc(cc1)C[C@H]1c3cc(c(OC)cc3CCN1C)Oc1c(OC)c(OC)cc3c1[C@H](C2)N(C)CC3`, for which the pIC50 with HEL was 5.32; in the test on K562, 5.49; with PC-3, 5.48; in [1], 5.38; in the test with MDA-MB-231 [2] it was 5.27; in the test with L02 it was 4.67.

Turning to `COc1cc(NS(=O)(=O)c2ccccc2F)c2cc1Oc1ccc(cc1)C[C@H]1c3cc(c(OC)cc3CCN1C)Oc1c(OC)c(OC)cc3c1[C@H](C2)N(C)CC3`, the pIC50 with HEL was 5.52; in the test on K562, 5.23; in the test on PC-3, 5.23; in test [1], 5.38; with MDA-MB-231 [2], 5.10; in the test with L02, 4.79.

In the case of `COc1cc(NS(=O)(=O)c2ccc([N+](=O)[O-])cc2)c2cc1Oc1ccc(cc1)C[C@H]1c3cc(c(OC)cc3CCN1C)Oc1c(OC)c(OC)cc3c1[C@H](C2)N(C)CC3`, the pIC50 in the test on HEL was 5.43; with K562 it was 5.39; in the test on PC-3, 5.35; in [1], 5.37; with MDA-MB-231 [2], 5.15; in the test with L02, 4.85.
